The target in the assay is 5-hydroxytryptamine receptor 6 (Homo sapiens, UniProt P50406). The assay can be described thus: Binding affinity against h5-HT6 receptor transiently expressed in HEK293 cells. In kind it is cell-based. In a few lines:
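Harvested transfected cells 72 h post-transfection (medium changed at 24 h; dialyzed serum added 24 h later to remove 5-HT), washed in PBS pH 7.40, stored frozen at -80 °C. Competition binding at room temperature, 90 min, in 50 mM Tris-Cl, 10 mM MgCl2, 0.1 mM EDTA pH 7.40 with [3H]LSD 1 nM final; 10 µM clozapine defines nonspecific binding.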

Chain of 5-hydroxytryptamine receptor 6 (P50406 whole entry): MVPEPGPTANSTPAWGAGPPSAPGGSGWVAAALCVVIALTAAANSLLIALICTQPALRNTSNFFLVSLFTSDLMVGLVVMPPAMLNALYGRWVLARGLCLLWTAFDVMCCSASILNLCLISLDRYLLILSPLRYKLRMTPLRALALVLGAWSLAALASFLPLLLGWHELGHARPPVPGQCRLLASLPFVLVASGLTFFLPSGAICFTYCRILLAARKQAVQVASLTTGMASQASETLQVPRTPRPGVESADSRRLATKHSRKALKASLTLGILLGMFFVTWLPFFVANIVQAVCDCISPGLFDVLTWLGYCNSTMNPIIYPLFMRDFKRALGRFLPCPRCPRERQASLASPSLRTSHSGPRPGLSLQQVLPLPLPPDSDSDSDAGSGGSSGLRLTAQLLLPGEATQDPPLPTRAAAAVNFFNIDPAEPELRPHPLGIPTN

What is called Ki is the equilibrium dissociation constant of an inhibitor or competing ligand from its target. Low values mean higher affinity, high ones lower affinity. As for `CN1CCC[C@@H]1Cc1cn(S(=O)(=O)c2ccccc2)c2ccccc12`, affinity was put at a Ki of 0.3 nM.

Regarding `O=S(=O)(c1ccccc1)n1cc(C[C@@H]2CCCN2)c2ccccc21`, the Ki turned out to be 46 nM.

As for `O=S(=O)(c1ccccc1)n1cc(C[C@H]2CCCN2)c2ccccc21`, affinity was put at a Ki of 7.8 nM.

`CN1CCC[C@@H]1Cn1cc(Cc2ccccc2)c2ccccc21` came in with a Ki of 9.9 nM.

`CN1CCC[C@H]1Cc1cn(S(=O)(=O)c2ccccc2)c2ccccc12` displayed a Ki of 1.7 nM.

Turning to `CN1CCC[C@H]1Cn1cc(Cc2ccccc2)c2ccccc21`, the Ki was found to be 29 nM.

In turn, `c1ccc2c(C[C@@H]3CCCN3)c[nH]c2c1` displayed an inhibitory constant (Ki) of 2400 nM.

With `CN1CCC[C@@H]1Cc1c[nH]c2ccccc12`, the affinity corresponds to a Ki of 640 nM.

Regarding `c1ccc2c(C[C@H]3CCCN3)c[nH]c2c1`, the Ki worked out at 60 nM.

For `CN1CCC[C@H]1Cc1c[nH]c2ccccc12`, the affinity, expressed as Ki, was 9.1 nM.

With `CN(C)CCc1cn(S(=O)(=O)c2ccccc2)c2ccccc12`, the affinity, expressed as Ki, was 4 nM.

Source of the values: ChEMBL document CHEMBL1139582, “Interaction of chiral MS-245 analogs at h5-HT6 receptors” (Bioorg Med Chem Lett, 2005).
